# Screening results as filed in PubChem.
# Only some compounds are listed: those with a hit (about 4.6% of all), similar ones and a draw of the others.
# p97 ATPase inh – human p97 ATPase inhibition; P55072; recombinant p97 ATPase, Kinase-Glo ATP luminescence, 3 h; inhibition, % at 8 µM; 0.42% of 220,000 active; in the data active means inhibition above about 15%;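 further: 0% = DMSO vehicle and 100% = wells lacking enzyme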
# STAT1 activator – increases IFN-gamma driven STAT1 reporter signal. NIH 3T3 STAT1-luciferase reporter, luminescence; 100% = IFN-gamma alone, no compound. activation (% of control), % at 5.5 µM. 2.6% of 200,000 active. AID 932;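 active means activation above the screen-wide mean activation plus 3 SD, cut at about 130% in these data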;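 further: raw ratio to IFN-gamma control signal so 100% means no change and 0% no light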
# NF-kB neuron act – compounds increasing NF-kB expression in human neuronal cells. 1.6% of 190,000 active. fold change at 12.5 µM. NF-kB reporter expression; active compounds read high; in the data active means fold change above about 3.3
# Mdm2 ligase inh – inhibitors of human Mdm2 E3 ubiquitin ligase; signal enhancement, % at 5 µM; 0.11% of 210,000 active; Q00987; cell-based MDM2 ubiquitination luciferase reporter, 2 h; 0 = plate control, 100 = twice control, blank-subtracted;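 active means signal enhancement of 30% or more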;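 further: luminescence tracks abundance of the self-degrading MDM2-luciferase fusion protein; higher signal means inhibition of MDM2 E3 ligase activity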
#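 Material: Stable MDM2–luciferase fusion reporter cells | Amount: 2000 cells seeded into each well | Dosing: One concentration, 5 µM, with 0.2% DMSO | Incubation: 4 h cell settling then 2 h compound exposure, 37 °C | Measured by: Luciferase luminescence | Read-out basis: % enhancement relative to plate controls after blank subtraction | Benchmarks: Control and blank well means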
# APP 5'UTR act – activates APP 5'UTR luciferase reporter. SH-SY5Y APP 5'UTR luciferase reporter, luminescence; zero percent = DMSO vehicle wells. activation, % at 2 µM. 1% of 190,000 active. AID 1276;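 active means activation above a set limit, based on mean plus 3 SD of controls, cut at about 140% in these data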
# Wee1 stabilizer – human Wee1 degradation inhibition, primary screen; HeLa Luc-Wee1K328M stability, luciferase luminescence; 100% = proteasome inhibitor MG132 effect; P30291; 1.2% of 220,000 active; reporter increase, % at 5 µM;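 active means activation above the mean of all tested compounds plus 3 SD, set per screening run, cut at about 8.8% in these data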;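 further: cells exposed to compound for 20 h before luminescence read; 0% = DMSO alone and 100% = MG132 at 30 µM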
# Target sequence (P30291 whole entry K328M): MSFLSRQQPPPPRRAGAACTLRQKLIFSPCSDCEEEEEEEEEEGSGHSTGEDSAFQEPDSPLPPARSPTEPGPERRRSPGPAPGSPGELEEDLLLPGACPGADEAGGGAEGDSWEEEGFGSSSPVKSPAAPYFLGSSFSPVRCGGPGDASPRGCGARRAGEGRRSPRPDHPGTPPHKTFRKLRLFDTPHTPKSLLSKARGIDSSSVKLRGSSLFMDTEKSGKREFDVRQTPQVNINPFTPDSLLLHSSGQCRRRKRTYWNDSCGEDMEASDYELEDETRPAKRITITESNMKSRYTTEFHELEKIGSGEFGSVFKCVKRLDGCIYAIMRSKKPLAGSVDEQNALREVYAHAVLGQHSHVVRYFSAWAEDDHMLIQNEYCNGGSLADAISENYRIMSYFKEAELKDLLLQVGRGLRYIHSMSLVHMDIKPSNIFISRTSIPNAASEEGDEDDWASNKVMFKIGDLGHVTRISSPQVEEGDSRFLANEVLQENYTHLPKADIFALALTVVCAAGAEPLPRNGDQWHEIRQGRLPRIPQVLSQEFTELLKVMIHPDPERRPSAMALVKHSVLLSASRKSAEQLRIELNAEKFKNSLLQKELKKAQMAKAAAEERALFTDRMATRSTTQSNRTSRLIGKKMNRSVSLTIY
# Wee1 degr conf – confirmation of human Wee1 degradation inhibitors. 4% of 1,100 active. AID 1410. HeLa Luc-Wee1K328M degradation, luminescence; vehicle 0%, proteasome-blocked wells 100%. shares compounds with Wee1 stabilizer. activation, % at 5 µM; in the data active means activation above about 8.9%
# Active calls of the source: *; nt = no result shown.
SMILES,p97 ATPase inh,STAT1 activator,NF-kB neuron act,Mdm2 ligase inh,APP 5'UTR act,Wee1 stabilizer,Wee1 degr conf
O=C(NCc1ccco1)c1ccc(-c2ccccc2Cl)o1,4.7,123.3,2.39,-13.3,25.1,-0.7,nt
Cc1ccc(S(=O)(=O)N2c3ccccc3OCC2C(C)(C)C)cc1 (centres undefined),-8.4,96.2,0.98,-12.3,-2.7,21.1*,1.9
CC(C)c1csc(CN2CCC(N3CCC(C(=O)NCC4CCCO4)CC3)CC2)n1 (centres undefined),-4.7,98.7,1.1,-4.1,-0.8,6.7,nt
Cc1ccc(/C=N/NC(=O)c2ccc3c(c2)OCCO3)s1,-2.0,nt,nt,-34.3,nt,12.2*,10.8*
CC1CCN(C(=O)Cn2c(=O)n(-c3ccc(F)cc3)c(=O)c3sccc32)CC1,6.8,83.2,1.06,15.8,21.3,0.9,nt
CN(Cc1ccsc1)C(=O)CCc1nnc(CCCc2ccccc2)o1,-0.8,133.3*,2.7,-0.8,43.8,11.2*,2.4
COC(CNC(=O)c1ccc2nc(-c3cccs3)c(-c3cccs3)nc2c1)OC,5.1,98.2,0.77,-13.2,-2.5,11.7*,5.1
Cc1nc2ccc(NC(=O)c3cncc(Br)c3)cc2s1,2.5,nt,nt,nt,nt,3.8,nt
O=C(c1ccc(-c2nc3ccccc3s2)s1)N1CCOCC1,-10.4,28.2,1.08,-83.9,65.1,-3.1,nt
COc1ccccc1N(C)S(=O)(=O)c1ccc(Cl)c(C(=O)NC2=NCCS2)c1,2.8,98.1,0.93,0.1,2.2,11.8*,1.9
Nc1cc([N+](=O)[O-])ccc1O,2.7,97.5,1.08,-4.4,9.6,7.7,nt
COc1ccc(NC(=O)/C=C2\SC(=O)NC2=O)cc1,2.2,105.6,1.37,-3.3,6.3,15.2*,2.5
CN(C)c1nc(N)nc(-c2nc3ccccc3s2)n1,4.7,134.9*,2.85,-18.9,25.3,11.7*,1.5
CCC(C)C(=O)Nc1nc2ccc(OC)cc2s1 (centres undefined),3.3,nt,nt,-11.0,nt,1.6,nt
O=S(=O)(Nc1nc2ccccc2nc1Nc1ccc2c(c1)OCO2)c1ccccc1,1.6,90.4,0.97,-24.1,-7.8,14.2*,-0.5
COC(=O)c1cc(-c2ccc(OC)c(OC)c2)n[nH]1,2.1,98.9,0.81,-5.2,-12.7,-1.5,nt
CCOC(=O)Nc1nnc(-c2cccc(OC)c2)s1,-4.3,106.0,1.31,-6.0,-9.0,-0.9,nt
Cc1ccccc1-n1c2nc(=O)n(C)c(=O)c-2cc2ccccc21,6.6,nt,nt,1.9,nt,14.4*,1.0
CC(C)(C)NC(=S)NCc1ccncc1,-2.9,92.6,0.95,-17.4,23.5,4.5,nt
CC1CCCCN1C(=O)Cn1c(=O)n(-c2ccc(F)cc2)c(=O)c2sccc21 (centres undefined),1.1,94.5,1.21,-9.6,3.0,10.9*,3.8
CCOC(=O)c1nc2sc3c(c2c(=O)n1C(C)C(=O)OCC)CCCC3 (centres undefined),-1.0,101.8,1.29,-2.5,-21.9,-2.9,nt
Cc1nc2ccccn2c1-c1csc(Nc2cccc(O)c2)n1,5.3,87.1,1.29,-5.9,-88.6,13.0*,10.7*
Cc1cccc(C)c1-n1c(C)nn(CC2CC2)c1=O,4.8,96.0,1.17,-7.9,-9.8,-1.4,nt
C/C(=N\OC(=O)c1ccc(F)cc1)c1sc(-c2ccccc2)nc1C,3.8,103.6,1.68,-12.4,9.1,-2.6,nt
O=C(CSc1nc(O)cc(=O)[nH]1)Nc1ccc2c(c1)CCC2,2.1,100.9,0.99,-12.5,2.2,6.7,nt
CCCc1ccc(C(=O)Cn2nc(C(=O)O)c3ccccc3c2=O)cc1,2.6,107.9,0.97,-12.0,7.9,11.4*,2.5
CCOc1cc(C(=O)NC2=NCCS2)cc(OCC)c1OCC,3.0,94.2,1.22,-8.9,11.2,3.1,nt
Nc1nnc(-c2ccc(Cl)cc2)s1,-2.6,110.2,1.78,-8.0,16.6,11.5*,5.3
CC(C)(O)P(=O)(O)CCc1ccccc1,-0.8,nt,nt,-16.4,nt,3.4,nt
